Reference: ChEMBL document CHEMBL4402599 (J Med Chem, 2020)
One block for each compound: values may come before it.

Key:
[1] = target: T1, Inositol 1,4,5-trisphosphate-gated calcium channel ITPR1 (Rattus norvegicus, UniProt P29994); experiment: Agonist activity at rat IP3R1 expressed in HEK cells assessed as increase in calcium release in cytosol by measuring fluorescence signal by Mag-Fluo4 dye based assay; assay type: cell-based
[2] = target: T1, Inositol 1,4,5-trisphosphate-gated calcium channel ITPR1; experiment: Displacement of [3H]-IP3 from IP3R1 in Wistar rat cerebellar membrane measured after 5 mins by liquid scintillation counting method; assay type: cell membranes, Cerebellum
[3] = target: Inositol 1,4,5-trisphosphate-gated calcium channel ITPR1 (Rattus norvegicus) (UniProt P29994); experiment: Ratio of EC50 for agonist activity at rat IP3R1 expressed in HEK cells assessed as increase in calcium release in cytosol by measuring fluorescence signal by Mag-Fluo4 dye based assay to Kd for binding affinity to IP3R1 in Wistar rat cerebellar membrane; assay type: cell-based
Sequence of Inositol 1,4,5-trisphosphate-gated calcium channel ITPR1 (Rattus norvegicus) (P29994 whole entry, looked up): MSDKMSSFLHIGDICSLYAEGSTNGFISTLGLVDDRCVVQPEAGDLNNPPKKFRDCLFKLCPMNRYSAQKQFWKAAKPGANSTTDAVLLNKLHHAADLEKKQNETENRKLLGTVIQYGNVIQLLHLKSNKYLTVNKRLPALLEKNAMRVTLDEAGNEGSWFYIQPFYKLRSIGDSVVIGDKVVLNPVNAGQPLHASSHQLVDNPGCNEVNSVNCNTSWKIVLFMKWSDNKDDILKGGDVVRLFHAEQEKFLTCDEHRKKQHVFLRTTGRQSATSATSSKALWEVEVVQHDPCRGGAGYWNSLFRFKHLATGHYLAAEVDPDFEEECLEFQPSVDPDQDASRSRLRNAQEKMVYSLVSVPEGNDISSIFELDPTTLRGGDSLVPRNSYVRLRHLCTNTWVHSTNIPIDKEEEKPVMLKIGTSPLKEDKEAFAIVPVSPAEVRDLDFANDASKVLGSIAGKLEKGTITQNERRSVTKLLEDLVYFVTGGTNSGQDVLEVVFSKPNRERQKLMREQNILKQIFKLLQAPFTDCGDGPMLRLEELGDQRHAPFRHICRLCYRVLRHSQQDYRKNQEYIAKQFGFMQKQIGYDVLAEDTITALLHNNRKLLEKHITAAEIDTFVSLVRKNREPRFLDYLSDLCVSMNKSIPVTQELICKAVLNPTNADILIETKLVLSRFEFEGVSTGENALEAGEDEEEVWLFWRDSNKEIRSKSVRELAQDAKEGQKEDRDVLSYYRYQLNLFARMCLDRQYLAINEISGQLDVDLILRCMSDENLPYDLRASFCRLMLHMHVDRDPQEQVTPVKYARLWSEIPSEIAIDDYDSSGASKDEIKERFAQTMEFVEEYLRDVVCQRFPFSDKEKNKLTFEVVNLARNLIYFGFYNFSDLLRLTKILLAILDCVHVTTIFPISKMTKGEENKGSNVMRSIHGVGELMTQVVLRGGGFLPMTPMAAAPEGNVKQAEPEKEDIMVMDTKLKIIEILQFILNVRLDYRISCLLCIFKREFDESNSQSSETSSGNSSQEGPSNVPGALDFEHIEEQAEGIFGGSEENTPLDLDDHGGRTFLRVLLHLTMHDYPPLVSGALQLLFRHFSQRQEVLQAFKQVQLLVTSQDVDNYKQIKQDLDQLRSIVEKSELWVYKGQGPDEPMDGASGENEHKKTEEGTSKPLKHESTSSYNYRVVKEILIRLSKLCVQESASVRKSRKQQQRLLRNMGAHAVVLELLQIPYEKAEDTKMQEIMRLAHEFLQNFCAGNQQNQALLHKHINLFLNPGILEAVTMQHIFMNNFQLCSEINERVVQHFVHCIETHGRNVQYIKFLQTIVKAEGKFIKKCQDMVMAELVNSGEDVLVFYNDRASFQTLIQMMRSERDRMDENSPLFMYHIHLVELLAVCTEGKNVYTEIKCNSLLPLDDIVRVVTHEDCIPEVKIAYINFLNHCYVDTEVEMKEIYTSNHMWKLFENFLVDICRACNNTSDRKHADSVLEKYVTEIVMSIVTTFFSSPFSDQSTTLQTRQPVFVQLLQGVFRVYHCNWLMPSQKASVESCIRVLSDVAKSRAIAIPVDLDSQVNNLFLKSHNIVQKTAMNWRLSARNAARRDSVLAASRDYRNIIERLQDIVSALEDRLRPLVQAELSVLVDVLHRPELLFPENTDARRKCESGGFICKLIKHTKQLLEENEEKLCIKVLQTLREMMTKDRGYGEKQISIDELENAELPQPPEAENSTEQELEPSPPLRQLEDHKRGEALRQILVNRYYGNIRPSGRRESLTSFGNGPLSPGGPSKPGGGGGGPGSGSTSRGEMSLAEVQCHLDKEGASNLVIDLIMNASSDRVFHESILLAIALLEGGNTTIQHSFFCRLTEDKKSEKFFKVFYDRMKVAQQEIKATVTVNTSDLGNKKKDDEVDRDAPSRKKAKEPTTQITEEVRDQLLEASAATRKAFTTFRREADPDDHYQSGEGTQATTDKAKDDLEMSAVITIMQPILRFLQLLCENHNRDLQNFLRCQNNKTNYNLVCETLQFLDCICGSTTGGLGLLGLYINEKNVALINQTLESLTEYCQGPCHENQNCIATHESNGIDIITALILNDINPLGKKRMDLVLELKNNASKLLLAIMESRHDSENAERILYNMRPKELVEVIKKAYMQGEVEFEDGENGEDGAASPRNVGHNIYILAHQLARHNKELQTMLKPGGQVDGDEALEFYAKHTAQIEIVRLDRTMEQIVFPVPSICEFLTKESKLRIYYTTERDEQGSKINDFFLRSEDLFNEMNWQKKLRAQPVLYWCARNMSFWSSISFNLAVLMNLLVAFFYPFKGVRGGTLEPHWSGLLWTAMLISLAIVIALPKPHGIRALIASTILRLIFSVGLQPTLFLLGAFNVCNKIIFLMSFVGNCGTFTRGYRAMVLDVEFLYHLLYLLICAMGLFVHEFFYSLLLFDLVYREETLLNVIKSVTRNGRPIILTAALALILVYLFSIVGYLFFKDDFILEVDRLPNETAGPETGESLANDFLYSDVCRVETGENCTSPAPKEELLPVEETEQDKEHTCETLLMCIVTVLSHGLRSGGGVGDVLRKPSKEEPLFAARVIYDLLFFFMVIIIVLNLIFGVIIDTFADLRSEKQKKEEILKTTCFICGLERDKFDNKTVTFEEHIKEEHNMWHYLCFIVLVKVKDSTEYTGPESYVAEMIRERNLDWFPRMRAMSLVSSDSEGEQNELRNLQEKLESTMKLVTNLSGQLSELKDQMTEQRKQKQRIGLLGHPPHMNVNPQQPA
How it was run: (§1)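 Ratio of EC50 from Mag-Fluo-4 Ca2+ release in permeabilized rat IP3R1-HEK cells to Kd from [3H]-IP3 competition with rat cerebellar membranes. Calculated from the difference of log values (pEC50 − pKd); given as mean with 95% CI.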

[4] = target: T1, Inositol 1,4,5-trisphosphate-gated calcium channel ITPR1; experiment: Partial agonist activity at rat IP3R1 expressed in HEK cells assessed as increase in calcium release in cytosol by measuring fluorescence signal by Mag-Fluo4 dye based assay; assay type: cell-based
How it was run: (§2)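 HEK-293 cells lacking all three IP3R subtypes (CRISPR), stably transfected with rat IP3R1 (S1 splice site absent), G418-selected monoclonal line. ER loaded with Mag-Fluo-4 AM (20 μM, 1 h, 22 °C), saponin-permeabilized, in Ca2+-free cytosol-like medium, pH 7.0, 220 nM free Ca2+. MgATP 1.5 mM loads stores, CPA 10 μM added, ligand 60 s later. Read-out is fluorescence at 485/520 nm, 20 °C. Release is % of (Ffull − Fempty). Hill fit; 5–11 experiments in duplicate.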

[5] = target: Inositol 1,4,5-trisphosphate-gated calcium channel ITPR1 (Rattus norvegicus) (UniProt P29994); experiment: Partial agonist activity at rat IP3R1 expressed in HEK cells assessed as increase in calcium release in cytosol by measuring fluorescence signal by Mag-Fluo4 dye based assay relative to inositol-1,4,5-triphosphate; assay type: cell-based; how it was run: as §2
[6] = target: Inositol 1,4,5-trisphosphate-gated calcium channel ITPR1 (Rattus norvegicus) (UniProt P29994); experiment: Ratio of EC50 for partial agonist activity at rat IP3R1 expressed in HEK cells assessed as increase in calcium release in cytosol by measuring fluorescence signal by Mag-Fluo4 dye based assay to Kd for binding affinity to IP3R1 in Wistar rat cerebellar membrane; assay type: cell-based; how it was run: as §1
[7] = target: Inositol 1,4,5-trisphosphate-gated calcium channel ITPR1 (Rattus norvegicus) (UniProt P29994); experiment: Ratio of EC39 for partial agonist activity at rat IP3R1 expressed in HEK cells assessed as increase in calcium release in cytosol by measuring fluorescence signal by Mag-Fluo4 dye based assay to Kd for binding affinity to IP3R1 in Wistar rat cerebellar membrane; assay type: cell-based
[8] = target: Inositol 1,4,5-trisphosphate-gated calcium channel ITPR1 (Rattus norvegicus) (UniProt P29994); experiment: Agonist activity at rat IP3R1 expressed in HEK cells assessed as increase in calcium release in cytosol by measuring fluorescence signal by Mag-Fluo4 dye based assay relative to control; assay type: cell-based; how it was run: as §2
[9] = Stability of compound in D2O at pH 7 under room temperature measured after 2 months by H-NMR spectroscopy; assay type: physicochemical; conditions: buffer, pH 7, 1461 h
How it was run: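 Triethylammonium salt left in D2O at pH 7, room temperature; degradation followed over time.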

[10] = Stability of compound assessed as acidic hydrolysis at pH 1 measured after 1 day by H-NMR spectroscopy; assay type: physicochemical; conditions: buffer, pH 1, 24 h
How it was run: (§3)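 Hydrolysis followed after 1 day at pH 1 or at pH 14.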

[11] = Stability of compound assessed as basic hydrolysis at pH 14 measured after 1 day by H-NMR spectroscopy; assay type: physicochemical; conditions: buffer, pH 14, 24 h; how it was run: as §3
[12] = Stability of compound assessed as basic hydrolysis at pH 10 measured after 1 week by H-NMR spectroscopy; assay type: physicochemical; conditions: buffer, pH 10, 168 h
How it was run: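 Kept at pH 10 for one week and checked for degradation.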

[13] = target: Inositol 1,4,5-trisphosphate-gated calcium channel ITPR1 (Rattus norvegicus) (UniProt P29994); experiment: Agonist activity at rat IP3R1 expressed in HEK cells assessed as increase in calcium release in cytosol by measuring fluorescence signal at 300 uM by Mag-Fluo4 dye based assay relative to control; assay type: cell-based; how it was run: as §2
[14] = Drug degradation at 4 degree C measured after 3 weeks by 31P-NMR analysis; assay type: physicochemical; conditions: read-out: Drug degradation
[15] = Drug metabolism assessed as catalytic hydrogenolysis by measuring beta-D-glucopyranosyl 1,3,4-trisphosphate triethylammonium formation by 31P-NMR analysis

Compound: Nc1ncnc2c1ncn2[C@@H]1O[C@H](CO)[C@@H](O[C@H]2O[C@H](CO)[C@@H](OP(=O)(O)O)[C@H](OP(=O)(O)O)[C@H]2O)[C@H]1OP(=O)(O)O [ADENOPHOSTIN A]
EC50 [1]: 24 nM
Kd [2]: 1.4 nM
Ratio [3]: 17

Compound: CO[C@H]1O[C@H](COP(=O)(O)O)[C@@H](O)[C@H](OP(=O)(O)O)[C@H]1OP(=O)(O)O
Activity [13]: 4.3%

Compound: CCN(CC)CC.CCN(CC)CC.CCN(CC)CC.O=P(O)(O)O[C@@H]1O[C@H](CO)[C@@H](OP(=O)(O)O)[C@H](OP(=O)(O)O)[C@H]1O
EC50 [1]: 80 nM
Activity [8]: 75.2%
Kd [2]: 11.2 nM
Stability [9]: Stable
Ratio [3]: 7
Stability [10]: Unstable
Stability [11]: Unstable
Stability [12]: Stable

Compound: O=P(OCc1ccccc1)(OCc1ccccc1)O[C@@H]1O[C@H](COCc2ccccc2)[C@@H](OP(=O)(OCc2ccccc2)OCc2ccccc2)[C@H](OP(=O)(OCc2ccccc2)OCc2ccccc2)[C@H]1OCc1ccccc1
degraded at 504 h [14]: 30%
Drug metabolism [15]: Metabolite detected

Second part, the compound after the results:

EC50 [4]: 87700 nM
Activity [5]: 56.2%
Kd [2]: 1230 nM
Ratio [6]: 71
Ratio [7]: 132
Compound: CO[C@@H]1O[C@@H](COP(=O)(O)O)[C@H](O)[C@@H](OP(=O)(O)O)[C@@H]1OP(=O)(O)O

EC50 [1]: 2960 nM
Activity [8]: 78.8%
Kd [2]: 129 nM
Stability [9]: Stable
Ratio [3]: 23
Stability [10]: Unstable
Stability [11]: Unstable
Stability [12]: Stable
Compound: CCN(CC)CC.CCN(CC)CC.CCN(CC)CC.O=P(O)(O)O[C@H]1O[C@H](CO)[C@@H](OP(=O)(O)O)[C@H](OP(=O)(O)O)[C@H]1O

Activity [13]: 5.9%
Compound: CO[C@H]1O[C@H](COP(=O)(O)O)[C@@H](OP(=O)(O)O)[C@H](O)[C@H]1OP(=O)(O)O

EC50 [4]: 104000 nM
Activity [5]: 53.1%
Kd [2]: 549 nM
Ratio [6]: 191
Ratio [7]: 462
Compound: CO[C@@H]1O[C@@H](COP(=O)(O)O)[C@H](OP(=O)(O)O)[C@@H](O)[C@@H]1OP(=O)(O)O
